What was measured:
Format in all cases: functional
K562 = assay: Cytotoxicity against human K562 cells after 48 hrs by SRB assay; settings: K562, 48 h
Summary of the method: (§1)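 NCI-60 human tumour cell panel screen, second stage, run by the NCI Developmental Therapeutics Program. Compounds were tested at five concentrations (0.01, 0.1, 1, 10 and 100 μM). Percentage growth was plotted against log10 concentration for each cell line. GI50, TGI and LC50 were taken from these dose-response curves.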

RPMI-8226 = assay: Cytotoxicity against human RPMI8226 cells after 48 hrs by SRB assay; settings: RPMI-8226, 48 h
Summary of the method: (§2)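 Second-stage NCI-60 panel run by the NCI Developmental Therapeutics Program, covering nine tumour subpanels. Five concentrations were tested: 0.01, 0.1, 1, 10 and 100 μM. Percentage growth at each level was plotted against log10 drug concentration. GI50, TGI and LC50 were read from these dose-response curves. Subpanel MID values were divided into the full-panel MID to give selectivity ratios.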

SR = assay: Cytotoxicity against human SR cells after 48 hrs by SRB assay
Summary of the method: (§3)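 NCI-60 five-dose study run by NCI DTP at 0.01, 0.1, 1, 10 and 100 µM. Percentage growth at each level was plotted against log10 concentration for each line, and GI50, TGI and LC50 were read from the dose-response curves.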

NCI-H322M = assay: Cytotoxicity against human NCI-H322M cells after 48 hrs by SRB assay; summary of the method: as §2
NCI-H460 = assay: Cytotoxicity against human NCI-H460 cells after 48 hrs by SRB assay; settings: NCI-H460, 48 h; summary of the method: as §2
HCT-116 = assay: Cytotoxicity against human HCT116 cells after 48 hrs by SRB assay; settings: HCT-116, 48 h; summary of the method: as §1
HCT-15 = assay: Cytotoxicity against human HCT15 cells after 48 hrs by SRB assay; settings: HCT-15, 48 h; summary of the method: as §1
HT-29 = assay: Cytotoxicity against human HT-29 cells after 48 hrs by SRB assay; settings: HT-29, 48 h; summary of the method: as §1
SNB-19 = assay: Cytotoxicity against human SNB19 cells after 48 hrs by SRB assay; settings: SNB-19, 48 h; summary of the method: as §2
U-251 = assay: Cytotoxicity against human U251 cells after 48 hrs by SRB assay; settings: U-251, 48 h; summary of the method: as §3
LOX IMVI = assay: Cytotoxicity against human LOXIMVI cells after 48 hrs by SRB assay; summary of the method: as §1
Malme-3M = assay: Cytotoxicity against human MALME-3M cells after 48 hrs by SRB assay; summary of the method: as §1
M14 = assay: Cytotoxicity against human M14 cells after 48 hrs by SRB assay; settings: M14, 48 h; summary of the method: as §1
MDA-MB-435 = assay: Cytotoxicity against human MDA-MB-435 cells after 48 hrs by SRB assay; settings: MDA-MB-435, 48 h; summary of the method: as §2
SK-MEL-2 = assay: Cytotoxicity against human SK-MEL-2 cells after 48 hrs by SRB assay; settings: SK-MEL-2, 48 h; summary of the method: as §2
SK-MEL-28 = assay: Cytotoxicity against human SK-MEL-28 cells after 48 hrs by SRB assay; settings: SK-MEL-28, 48 h; summary of the method: as §2
OVCAR-4 = assay: Cytotoxicity against human OVCAR4 cells after 48 hrs by SRB assay; settings: OVCAR-4, 48 h; summary of the method: as §2
OVCAR-8 = assay: Cytotoxicity against human OVCAR8 cells after 48 hrs by SRB assay; settings: OVCAR-8, 48 h; summary of the method: as §2
NCI/ADR-RES = assay: Cytotoxicity against human NCI/ADR-RES cells after 48 hrs by SRB assay; summary of the method: as §2
786-0 = assay: Cytotoxicity against human 786-0 cells after 48 hrs by SRB assay; settings: 786-0, 48 h; summary of the method: as §1
[1] = Cytotoxicity against human Hs578T cells after 48 hrs by SRB assay; settings: Hs-578T; summary of the method: as §1
BT-549 = assay: Cytotoxicity against human BT549 cells after 48 hrs by SRB assay; settings: BT-549, 48 h; summary of the method: as §1
MDA-MB-468 = assay: Cytotoxicity against human MDA-MB-468 cells after 48 hrs by SRB assay; settings: MDA-MB-468, 48 h; summary of the method: as §2
[2] = Cytotoxicity against human leukemia cells assessed as growth inhibition after 48 hrs by SRB assay; settings: Leukemia cell
Summary of the method: (§4)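 Values come from the NCI-60 five-dose panel (0.01–100 µM). The subpanel MID is the mean GI50 over the lines of that tumour subpanel. The selectivity ratio is the full-panel MID divided by the subpanel MID; 3–6 is rated moderate and >6 high.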

[3] = Cytotoxicity against human colon cancer cells assessed as growth inhibition after 48 hrs by SRB assay; settings: Cancer cell lines; summary of the method: as §4
[4] = Cytotoxicity against human ovarian cancer cells assessed as growth inhibition after 48 hrs by SRB assay; settings: Cancer cell lines; summary of the method: as §4
[5] = Cytotoxicity against human renal cancer cells assessed as growth inhibition after 48 hrs by SRB assay; settings: Cancer cell lines; summary of the method: as §4
[6] = Cytotoxicity against human prostate cancer cells assessed as growth inhibition after 48 hrs by SRB assay; settings: Cancer cell lines; summary of the method: as §4
[7] = Cytotoxicity against human breast cancer cells assessed as growth inhibition after 48 hrs by SRB assay; settings: Cancer cell lines; summary of the method: as §4
[8] = read-out: LC50 (the source's name)

Compound: O=C1c2ccccc2C(=O)c2c1cc(SCc1ccccc1)c1nsnc21
- GI50 (K562): 1.47 µM
- LC50 (K562): > 50 µM
- TGI (K562): 6.5 µM
- GI50 (RPMI-8226): 8.45 µM
- LC50 (RPMI-8226): > 50 µM
- TGI (RPMI-8226): 33.4 µM
- GI50 (SR): 1.99 µM
- LC50 (SR): > 50 µM
- TGI (SR): 13.1 µM
- GI50 (NCI-H322M): > 50 µM
- LC50 (concentration causing 50% net cell kill) (NCI-H322M): > 50 µM
- TGI (NCI-H322M): > 50 µM
- GI50 (NCI-H460): > 50 µM
- LC50 (concentration killing 50% of cells) (NCI-H460): 32.8 µM
- TGI (NCI-H460): 16.8 µM
- GI50 (HCT-116): 7.29 µM
- TGI (HCT-116): 14.2 µM
- CC50 (HCT-116; [8]): 27.5 µM
- GI50 (HCT-15): 8.27 µM
- LC50 (HCT-15): 35.3 µM
- TGI (HCT-15): 17.1 µM
- GI50 (HT-29): > 50 µM
- LC50 (HT-29): > 50 µM
- TGI (HT-29): > 50 µM
- GI50 (SNB-19): 12.7 µM
- LC50 (SNB-19): > 50 µM
- TGI (SNB-19): 38.8 µM
- GI50 (U-251): 6.46 µM
- LC50 (U-251): 30.3 µM
- TGI (U-251): 14 µM
- GI50 (LOX IMVI): 5.68 µM
- TGI (LOX IMVI): 12.8 µM
- CC50 (LOX IMVI; [8]): 29.1 µM
- GI50 (Malme-3M): 11 µM
- LC50 (Malme-3M): 44.6 µM
- TGI (Malme-3M): 22.2 µM
- GI50 (M14): 26 µM
- LC50 (M14): > 50 µM
- TGI (M14): > 50 µM
- GI50 (MDA-MB-435): 9.19 µM
- LC50 (MDA-MB-435): 37.3 µM
- TGI (MDA-MB-435): 18.5 µM
- GI50 (SK-MEL-2): 8.58 µM
- LC50 (SK-MEL-2): 33.7 µM
- TGI (SK-MEL-2): 18.6 µM
- GI50 (SK-MEL-28): 10.3 µM
- TGI (SK-MEL-28): 17.5 µM
- CC50 (SK-MEL-28; [8]): 42.9 µM
- GI50 (OVCAR-4): 6.05 µM
- LC50 (OVCAR-4): 29 µM
- TGI (OVCAR-4): 13.2 µM
- GI50 (OVCAR-8): 3.5 µM
- TGI (OVCAR-8): 25.8 µM
- CC50 (OVCAR-8; [8]): > 50 µM
- GI50 (NCI/ADR-RES): 12.9 µM
- LC50 (concentration killing 50% of cells) (NCI/ADR-RES): > 50 µM
- TGI (NCI/ADR-RES): > 50 µM
- GI50 (786-0): 12.3 µM
- LC50 (concentration killing 50% of cells) (786-0): > 50 µM
- TGI (786-0): 25.4 µM
- GI50 [1]: 17.3 µM
- LC50 [1]: > 50 µM
- TGI [1]: > 50 µM
- GI50 (BT-549): 15.2 µM
- LC50 (BT-549): > 50 µM
- TGI (BT-549): 28.4 µM
- GI50 (MDA-MB-468): 0.89 µM
- LC50 (MDA-MB-468): 4.21 µM
- TGI (MDA-MB-468): 1.93 µM
- GI50 [2]: 2.67 µM
- GI50 [3]: 16.1 µM
- GI50 [4]: 8.4 µM
- GI50 [5]: 12.7 µM
- GI50 [6]: 10.5 µM
- GI50 [7]: 8 µM
